IC50 and Activity data for 24 compounds are collected here from ChEMBL document CHEMBL1150329, “The discovery of fused pyrrole carboxylic acids as novel, potent D-amino acid oxidase (DAO) inhibitors” (Bioorg Med Chem Lett, 2008).

One test addresses D-amino-acid oxidase (Homo sapiens, UniProt P14920). The experiment in a line: Inhibition of human DAO.
Another test deals with Cytochrome P450 3A4 (Homo sapiens, UniProt P08684). As to the kind of experiment: Inhibition of CYP3A4. It is filed as ADME.
Chain of Cytochrome P450 3A4 (P08684 whole entry): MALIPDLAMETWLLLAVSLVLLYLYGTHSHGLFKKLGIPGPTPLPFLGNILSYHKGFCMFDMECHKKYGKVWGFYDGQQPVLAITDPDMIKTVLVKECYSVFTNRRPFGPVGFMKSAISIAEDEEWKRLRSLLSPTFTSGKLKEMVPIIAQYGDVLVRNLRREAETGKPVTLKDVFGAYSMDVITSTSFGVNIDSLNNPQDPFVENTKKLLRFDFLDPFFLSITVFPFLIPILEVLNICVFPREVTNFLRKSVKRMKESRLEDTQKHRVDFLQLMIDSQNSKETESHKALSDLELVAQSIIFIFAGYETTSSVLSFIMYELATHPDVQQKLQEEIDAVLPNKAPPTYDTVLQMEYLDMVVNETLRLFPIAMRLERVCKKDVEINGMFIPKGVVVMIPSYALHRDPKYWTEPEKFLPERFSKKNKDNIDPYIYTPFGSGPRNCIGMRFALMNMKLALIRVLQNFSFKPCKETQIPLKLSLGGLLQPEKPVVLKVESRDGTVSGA
The next test has as its target Cytochrome P450 2D6 (Homo sapiens, UniProt P10635). The experiment in a line: Inhibition of CYP2D6. It is filed as ADME.
Test [1] can be described thus: Inhibition of CYP3C9. It is filed as ADME.
Another test has as its target T1, D-aspartate oxidase (Homo sapiens, UniProt Q99489).
T1 sequence (Q99489 whole entry): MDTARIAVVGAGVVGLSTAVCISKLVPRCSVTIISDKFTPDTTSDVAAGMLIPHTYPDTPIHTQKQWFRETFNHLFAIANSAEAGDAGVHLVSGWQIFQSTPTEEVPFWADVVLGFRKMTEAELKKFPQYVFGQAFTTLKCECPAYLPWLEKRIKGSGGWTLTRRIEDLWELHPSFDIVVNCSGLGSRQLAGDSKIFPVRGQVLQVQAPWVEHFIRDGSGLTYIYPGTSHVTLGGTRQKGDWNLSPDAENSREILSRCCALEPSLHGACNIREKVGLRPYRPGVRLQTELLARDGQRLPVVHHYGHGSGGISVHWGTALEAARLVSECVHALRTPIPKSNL
The experiment in a line: Inhibition of human DDO.

Test [2] concerns Rattus norvegicus. The experiment in a line: Ex vivo inhibition of DAO in ip dosed rat kidney. It is filed as functional, organism-based. In outline:
(§1)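 Rats were given 25, 75 or 150 mg/kg ip. DAO enzyme activity was measured ex vivo in kidney and cerebellum at 1, 2 and 4 h after dosing and compared with vehicle-dosed rats. Time and treatment effects were tested by two-way ANOVA, with Bonferroni post tests for individual dose-versus-vehicle comparisons.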

The subject of test [3] is Rattus norvegicus. As to the kind of experiment: Ex vivo inhibition of DAO in ip dosed rat cerebellum. The test is classed as functional, organism-based. In outline: as §1
For test [4], the system named is Rattus norvegicus. As to the kind of experiment: Ex vivo inhibition of DAO in rat cerebellum at 25 mg/kg, ip after 1 hr. The test is classed as functional, organism-based. Further details: dose 25 mg/kg. In outline: as §1

pIC50: −log10 of the molar value. Activity calls are given as the source filed them. The calls are words filed in the database; no cut-off is given here. A value given as a limit tells only on which side of the number the result lay.

Chain of D-amino-acid oxidase (P14920 whole entry): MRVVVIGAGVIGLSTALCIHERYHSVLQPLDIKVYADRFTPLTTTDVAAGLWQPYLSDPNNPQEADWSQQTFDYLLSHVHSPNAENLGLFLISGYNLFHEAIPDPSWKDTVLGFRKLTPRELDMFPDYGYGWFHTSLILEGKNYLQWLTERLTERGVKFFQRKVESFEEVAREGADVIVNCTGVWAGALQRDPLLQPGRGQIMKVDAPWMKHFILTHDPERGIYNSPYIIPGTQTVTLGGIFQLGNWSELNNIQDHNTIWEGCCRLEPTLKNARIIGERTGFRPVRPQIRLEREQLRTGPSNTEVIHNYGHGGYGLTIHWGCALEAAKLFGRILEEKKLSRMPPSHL
Chain of Cytochrome P450 2D6 (P10635 whole entry): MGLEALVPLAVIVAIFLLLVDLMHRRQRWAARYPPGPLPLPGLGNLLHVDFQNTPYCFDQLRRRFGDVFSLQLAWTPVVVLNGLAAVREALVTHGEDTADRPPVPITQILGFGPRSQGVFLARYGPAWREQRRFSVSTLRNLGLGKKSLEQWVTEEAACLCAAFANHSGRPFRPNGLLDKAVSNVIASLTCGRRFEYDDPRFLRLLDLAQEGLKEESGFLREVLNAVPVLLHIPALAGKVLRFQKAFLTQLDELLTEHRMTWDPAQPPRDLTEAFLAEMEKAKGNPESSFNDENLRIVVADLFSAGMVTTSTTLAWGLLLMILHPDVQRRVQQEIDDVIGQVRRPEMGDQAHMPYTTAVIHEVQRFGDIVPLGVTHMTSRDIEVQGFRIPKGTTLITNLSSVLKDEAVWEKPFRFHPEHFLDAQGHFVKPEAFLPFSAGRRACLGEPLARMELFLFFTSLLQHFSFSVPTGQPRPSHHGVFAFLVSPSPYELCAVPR

As to `O=C(O)c1cc2sccc2[nH]1`, the pIC50 against D-amino-acid oxidase was 6.61; at Cytochrome P450 3A4, below 5.00; against Cytochrome P450 2D6, below 5.00; in test [1], below 5.00.
Compound `O=C(O)c1cc2occ(CO)c2[nH]1` showed a pIC50 on D-amino-acid oxidase below 5.30.
`O=C(O)c1cc2scnc2[nH]1` had a pIC50 against D-amino-acid oxidase of 6.29.
In turn, `O=C(O)c1cc2oc(Cl)cc2[nH]1` gave a pIC50 on D-amino-acid oxidase below 5.30.
Compound `Cc1oc2cc(C(=O)O)[nH]c2c1C` showed a pIC50 on D-amino-acid oxidase below 5.30.
Regarding `O=C(O)c1ccc[nH]1`, the pIC50 against D-amino-acid oxidase is below 5.30.
Take `O=C(O)c1cc2oc(-c3ccc(Cl)cc3Cl)cc2[nH]1`: at D-amino-acid oxidase, the pIC50 was below 5.30.
The same measure, in the same setting: for `O=C(O)c1cc2ocnc2[nH]1` the value was below 5.30.
In turn, `N#Cc1csc2cc(C(=O)O)[nH]c12` had a pIC50 against D-amino-acid oxidase of 5.94.
`O=C(O)c1cc2occ(-c3cccc(Cl)c3)c2[nH]1` gave a pIC50 at D-amino-acid oxidase below 5.30.
Turning to `O=C(O)c1cc2[nH]ncc2[nH]1`, the pIC50 at D-amino-acid oxidase was below 5.30.
As for `O=C(O)c1cc2occ(-c3ccc(Cl)cc3)c2[nH]1`, on D-amino-acid oxidase, the pIC50 is below 5.30.
With `O=C(O)c1cc2oc(-c3ccccc3)cc2[nH]1`, at D-amino-acid oxidase, the pIC50 was below 5.30.
`O=C(O)c1cc2ccccc2[nH]1` [INDOLE-2-CARBOXYLIC ACID]: the pIC50 against D-amino-acid oxidase was 6.13; at D-aspartate oxidase, below 5.30.
`O=C(O)c1cc2ncsc2[nH]1`: at D-amino-acid oxidase, the pIC50 is 5.38.
In the case of `O=C(O)c1cc2oc(-c3ccc(Cl)cc3)cc2[nH]1`, on D-amino-acid oxidase, the pIC50 is below 5.30.
For `O=C(O)c1cc2occc2[nH]1`, the pIC50 at D-aspartate oxidase was below 5.30; against Cytochrome P450 3A4, below 5.00; against Cytochrome P450 2D6, below 5.00; in test [1], below 5.00. Also, the result in the test on Rattus norvegicus [2] and with Rattus norvegicus [3] was Active. For the same compound, in the test on Rattus norvegicus [4], the result was inactive.
Turning to `O=C(O)c1cc2oc(-c3cccc(Cl)c3)cc2[nH]1`, on D-amino-acid oxidase, the pIC50 was below 5.30.
On to `O=C(O)c1cc2occ(-c3cccnc3)c2[nH]1`, for which the pIC50 against D-amino-acid oxidase is below 5.30.
In turn, `O=C(O)c1cc2occ(Cl)c2[nH]1` gave a pIC50 on D-amino-acid oxidase of 5.85.
With `Oc1noc2cc(Cl)ccc12`, at D-aspartate oxidase, the pIC50 is below 5.30.
The compound `O=C(O)c1cc2ccsc2[nH]1` had a pIC50 against D-amino-acid oxidase of 6.57.
Turning to `O=C(O)c1cc2sc(Cl)cc2[nH]1`, on D-amino-acid oxidase, the pIC50 was below 5.30.
For the compound `O=C(O)c1cc(Cl)c(Cl)o1`, the pIC50 against D-amino-acid oxidase was 6.46; at D-aspartate oxidase, below 5.30.

As a reminder, the pIC50 is −log10 of the IC50, conventionally taken in molar units. Higher therefore signals a small IC50.
